Experimental data published in ChEMBL document CHEMBL1782034, “Design, synthesis and biological evaluation of novel substituted benzoylguanidine derivatives as potent Na+/H+ exchanger inhibitors” (Bioorg Med Chem Lett, 2009).
The source made the active and inactive calls.

Legend:
[1] = tested on: Rattus norvegicus; experiment: Cardioprotective activity against ischemia-reperfusion injury in Sprague-Dawley rat assessed as decrease in myocardial infarct size at 1 mg/kg, iv; type: functional, organism-based; set-up: dose 1 mg/kg; settings: Myocardium
Summary of the method: (§1)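 In vivo rat model: coronary artery ligated 45 min, then the ligature is loosened for 90 min of reperfusion. Compound is given as an iv bolus 5 min before reperfusion at 1, 0.5 or 0.25 mg/kg. Infarct size is expressed as a percentage of left ventricle area (IS/LV%). n = 8; compared against sham and model groups.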

[2] = tested on: Rattus norvegicus; experiment: Cardioprotective activity against ischemia-reperfusion injury in Sprague-Dawley rat assessed as decrease in creatine kinase release at 1 mg/kg, iv; type: functional, organism-based; set-up: dose 1 mg/kg
Summary of the method: (§2)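 Rats undergo 45 min coronary artery occlusion followed by 90 min reperfusion. Compound is given iv 5 min before reperfusion at 1, 0.5 or 0.25 mg/kg. Prepared serum is assayed for CK, LDH and SOD activities and MDA content as injury indicators, versus sham and model groups.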

[3] = tested on: Rattus norvegicus; experiment: Cardioprotective activity against ischemia-reperfusion injury in Sprague-Dawley rat assessed as decrease in LDH release at 1 mg/kg, iv; type: functional, organism-based; set-up: dose 1 mg/kg; summary of the method: as §2
[4] = tested on: Rattus norvegicus; experiment: Cardioprotective activity against ischemia-reperfusion injury in Sprague-Dawley rat assessed as decrease in malondialdehyde at 1 mg/kg, iv; type: functional, organism-based; set-up: dose 1 mg/kg; summary of the method: as §2
[5] = tested on: Rattus norvegicus; experiment: Cardioprotective activity against ischemia-reperfusion injury in Sprague-Dawley rat assessed as increase in SOD activity in serum at 1 mg/kg, iv; type: functional, organism-based; set-up: dose 1 mg/kg; summary of the method: as §2
[6] = organism: Rattus norvegicus; experiment: Cardioprotective activity against Langendorff perfused Sprague-Dawley rat heart assessed as increase in myocardial energy metabolism at 10 uM; type: functional, organism-based
Summary of the method: (§3)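 Isolated rat hearts: 20 min equilibration, then 30 min low-rate perfusion (0.5 ml/min), then 30 min reperfusion. Drug is added to the perfusate during the low-rate period only. After reperfusion, the heart tissue homogenate is assayed for Na+-K+ ATPase activity, lactate (LD) content and ATP content. n = 10; compared against sham and model groups.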

[7] = organism: Rattus norvegicus; experiment: Cardioprotective activity against Langendorff perfused Sprague-Dawley rat heart assessed as increase in relaxing coronary artery at 10 uM; type: functional, organism-based
Summary of the method: (§4)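 Isolated hearts are equilibrated 20 min, perfused at a low rate (0.5 ml/min) for 30 min with compound in the perfusate, then reperfused 30 min. Coronary flow at the start and at the end of reperfusion is expressed as a ratio to the end-of-equilibration value. n = 10.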

[8] = tested on: Rattus norvegicus; experiment: Cardioprotective activity against ischemia-reperfusion injury in iv dosed Sprague-Dawley rat assessed as decrease in malondialdehyde; type: functional, organism-based; summary of the method: as §2
[9] = tested on: Rattus norvegicus; experiment: Cardioprotective activity against ischemia-reperfusion injury in iv dosed Sprague-Dawley rat assessed as increase in SOD activity in serum; type: functional, organism-based; summary of the method: as §2
[10] = organism: Rattus norvegicus; experiment: Cardioprotective activity against Langendorff perfused Sprague-Dawley rat heart assessed as increase in coronary flow at 2 to 50 uM; type: functional, organism-based; summary of the method: as §4
[11] = organism: Rattus norvegicus; experiment: Cardioprotective activity against Langendorff perfused Sprague-Dawley rat heart assessed as increase in ATP content in homogenates at 2 to 50 uM; type: functional; summary of the method: as §3
[12] = organism: Rattus norvegicus; experiment: Cardioprotective activity against Langendorff perfused Sprague-Dawley rat heart assessed as increase in […]-K+ ATPase activity in homogenates at 2 to 50 uM; type: functional; summary of the method: as §3
[13] = organism: Rattus norvegicus; experiment: Cardioprotective activity against Langendorff perfused Sprague-Dawley rat heart assessed as decrease in lactic acid content in homogenates at 2 to 50 uM; type: functional; summary of the method: as §3
[14] = organism: Rattus norvegicus; experiment: Cardioprotective activity against Langendorff perfused Sprague-Dawley rat heart assessed as increase in myocardial energy metabolism; type: functional, organism-based; summary of the method: as §3
[15] = organism: Rattus norvegicus; experiment: Cardioprotective activity against Langendorff perfused Sprague-Dawley rat heart assessed as increase in relaxing coronary artery at 50 uM; type: functional, organism-based; summary of the method: as §4
[16] = tested on: Rattus norvegicus; experiment: Cardioprotective activity against ischemia-reperfusion injury in iv dosed Sprague-Dawley rat assessed as decrease in myocardial infarct size; type: functional, organism-based; settings: Myocardium; summary of the method: as §1
[17] = tested on: Rattus norvegicus; experiment: Cardioprotective activity against ischemia-reperfusion injury in iv dosed Sprague-Dawley rat assessed as decrease in creatine kinase release; type: functional, organism-based; summary of the method: as §2
[18] = tested on: Rattus norvegicus; experiment: Cardioprotective activity against ischemia-reperfusion injury in iv dosed Sprague-Dawley rat assessed as decrease in LDH release; type: functional, organism-based; summary of the method: as §2

Measured: Activity

CC(C)c1ccc(C(=O)N=C(N)N)cc1S(C)(=O)=O
active: [1] | [2] | [3] | [4] | [5] | [6] | [7]

COc1ccc(CN2CCN(Cc3ccc(C(=O)N=C(N)N)cc3[N+](=O)[O-])CC2)c(OC)c1OC
active: [8] Dose-dependent effect | [9] Dose-dependent effect | [1] | [2] | [3] | [4] | [5] | [10] | [11] | [12] | [13] | [14] Dose-dependent effect | [7] | [15] | [16] Dose-dependent effect | [17] Dose-dependent effect | [18] Dose-dependent effect
